In ChEMBL document CHEMBL4138188, “Eurycomalactone Inhibits Expression of Endothelial Adhesion Molecules at a Post-Transcriptional Level” (J Nat Prod, 2017):
Active and inactive are the calls of the source. The calls are words filed in the database; no cut-off is given here.

Assays:
[1] = target: T1, Inhibitor of nuclear factor kappa-B kinase subunit beta (Homo sapiens) (UniProt O14920); assay: Inhibition of IKKbeta phosphorylation level in TNFalpha-stimulated HUVECtert at 2 uM pretreated for 30 mins followed by TNFalpha stimulation measured after 5 to 15 mins by Western blot analysis
T1 sequence (whole entry): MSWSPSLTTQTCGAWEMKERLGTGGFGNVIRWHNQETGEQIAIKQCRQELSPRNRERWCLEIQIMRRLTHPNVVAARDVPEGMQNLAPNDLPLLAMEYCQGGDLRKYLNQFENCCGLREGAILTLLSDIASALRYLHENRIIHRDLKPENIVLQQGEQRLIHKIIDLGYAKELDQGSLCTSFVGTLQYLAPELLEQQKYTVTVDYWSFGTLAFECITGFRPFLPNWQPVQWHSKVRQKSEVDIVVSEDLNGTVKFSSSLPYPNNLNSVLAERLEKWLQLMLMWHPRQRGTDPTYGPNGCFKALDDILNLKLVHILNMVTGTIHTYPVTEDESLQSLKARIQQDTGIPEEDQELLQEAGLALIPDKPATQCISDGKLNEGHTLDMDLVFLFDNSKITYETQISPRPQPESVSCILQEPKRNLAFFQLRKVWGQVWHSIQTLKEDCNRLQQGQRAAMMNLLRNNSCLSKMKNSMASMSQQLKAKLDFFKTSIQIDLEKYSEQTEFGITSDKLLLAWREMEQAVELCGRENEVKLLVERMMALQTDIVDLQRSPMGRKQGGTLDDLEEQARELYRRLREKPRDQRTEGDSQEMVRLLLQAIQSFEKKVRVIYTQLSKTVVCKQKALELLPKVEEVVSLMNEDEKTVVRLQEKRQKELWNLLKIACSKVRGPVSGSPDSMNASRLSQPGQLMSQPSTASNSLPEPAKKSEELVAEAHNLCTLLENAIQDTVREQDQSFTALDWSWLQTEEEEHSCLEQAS
Procedure, shortened: (§1)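 HUVECtert on gelatin-coated dishes pretreated with 2 μM agent or 0.1% DMSO, then TNFα 10 ng/mL; p-IKKα/β, p-IκBα and total IκBα immunoblotted at 5 or 15 min post-stimulation, actin loading control; means ± SD, n = 3, one-way ANOVA/Dunnett.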

[2] = species: Homo sapiens; assay: Inhibition of NF-kappaB in HUVECtert assessed as reduction in TNFalpha-induced ICAM-1 mRNA expression level at 0.5 to 5 uM pretreated for 30 mins followed by TNFalpha stimulation measured after 4 hrs by qRT-PCR analysis
[3] = species: Homo sapiens; assay: Inhibition of de novo protein synthesis in HUVECtert at 2 to 5 uM after 30 mins by Click-iT OPP/Alexa fluor 488 picolyl azide reagent based confocal fluorescence microscopy; assay type: functional
Procedure, shortened: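 Cells on gelatin coverslips (24 h) exposed 30 min to agent (2 or 5 μM; cycloheximide 1, 3.5, 35 μM) or 0.1% DMSO, then 20 μM OPP for 30 min; formaldehyde fixation, Triton permeabilisation, Alexa 488 picolyl azide click reaction 30 min, nuclear counterstain; confocal imaging at 10×, constant gain and exposure.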

[4] = target: T2, NF-kappa-B inhibitor alpha (Homo sapiens) (UniProt P25963); assay: Inhibition of IkappaBalpha phosphorylation level in TNFalpha-stimulated HUVECtert at 2 uM pretreated for 30 mins followed by TNFalpha stimulation measured after 5 to 15 mins by Western blot analysis; procedure, shortened: as §1
T2 sequence (whole entry): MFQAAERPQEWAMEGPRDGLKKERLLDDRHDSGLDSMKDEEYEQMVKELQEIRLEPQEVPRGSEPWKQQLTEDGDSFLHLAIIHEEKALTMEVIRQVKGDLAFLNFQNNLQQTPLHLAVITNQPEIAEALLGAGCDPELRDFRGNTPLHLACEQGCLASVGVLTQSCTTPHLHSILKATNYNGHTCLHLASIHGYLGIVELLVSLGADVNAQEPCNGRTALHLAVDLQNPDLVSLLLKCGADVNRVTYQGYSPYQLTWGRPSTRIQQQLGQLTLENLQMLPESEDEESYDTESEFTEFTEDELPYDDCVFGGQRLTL

[5] = Effect on basal E-selectin expression level in HUVECtert at 0.5 to 10 uM incubated for 30 mins by flow cytometry; assay type: ADME; settings: human, 0.5 h
Procedure, shortened: (§2)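 Unstimulated HUVECtert treated with 0.5−10 μM test agent without TNFα; surface VCAM-1, ICAM-1 or E-selectin stained with FITC-labelled antibodies and read by flow cytometry.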

[6] = species: Homo sapiens; assay: Inhibition of NF-kappaB in HUVECtert assessed as reduction in cyclin D1 mRNA expression level at 2 uM measured up to 240 mins by qRT-PCR analysis
Procedure, shortened: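 HUVECtert incubated without TNFα with 2 μM agent, 1 μM cycloheximide or 0.1% DMSO for 0.5−4 h; cyclin D1 mRNA by qRT-PCR, 2−ΔΔCt analysis.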

[7] = species: Homo sapiens; assay: Reduction in survivin level in HUVECtert at 2 uM measured up to 480 mins by Western blot analysis; assay type: functional
Procedure, shortened: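 HUVECtert treated with 1 μM cycloheximide, 2 μM agent, vehicle, or left untreated for a time course; cyclin D1 or survivin by Western blot, actin loading control; means ± SD of three blots, one-way ANOVA/Dunnett versus untreated.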

[8] = species: Homo sapiens; assay: Reduction in cyclin A level in HUVECtert at 2 uM after 8 hrs by Western blot analysis; assay type: functional
[9] = species: Homo sapiens; assay: (§3) Inhibition of NF-kappaB in HUVECtert assessed as reduction in TNFalpha-induced E-selectin expression level pretreated for 30 mins followed by TNFalpha stimulation measured after 5 hrs by flow cytometry
Procedure, shortened: (§4)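 FITC-antibody surface staining, flow cytometry; expression relative to TNFα-stimulated control. Parthenolide 10 μM as positive control; means ± SD, n = 3, one-way ANOVA/Dunnett versus vehicle.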

[10] = as §3; set-up: species or system Homo sapiens; procedure, shortened: as §4
[11] = Effect on basal ICAM-1 expression level in HUVECtert at 0.5 to 10 uM incubated for 30 mins by flow cytometry; assay type: ADME; settings: human, 0.5 h; procedure, shortened: as §2
[12] = species: Homo sapiens; assay: Reduction in p53 level in HUVECtert at 2 uM after 8 hrs by Western blot analysis; assay type: functional
[13] = target: T2, NF-kappa-B inhibitor alpha (Homo sapiens); assay: Inhibition of IkappaBalpha degradation in TNFalpha-stimulated HUVECtert at 2 uM pretreated for 30 mins followed by TNFalpha stimulation measured after 5 to 15 mins by Western blot analysis; procedure, shortened: as §1
[14] = target: Transcription factor p65 (Homo sapiens) (UniProt Q04206); assay: Inhibition of NF-kappaB p65 binding to DNA consensus in TNFalpha-stimulated HUVECtert at 2 uM pretreated for 30 mins followed by TNFalpha stimulation measured after 1 hr […]
[15] = species: Homo sapiens; assay: Cytotoxicity against TNFalpha-stimulated HUVECtert assessed as reduction in cell viability incubated for 30 mins followed by TNFalpha stimulation measured after 17.5 hrs by resazurin dye based fluorescence assay; assay type: functional
Procedure, shortened: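 HUVECtert (passage ≤15) seeded on gelatin-coated wells, grown 48 h, then exposed to test agent or 0.1% DMSO vehicle, with or without TNFα; digitonin 100 μg/mL as positive control. After 18 h, supernatant removed, cells washed, then 2 h with 10 μg/mL resazurin in PBS; metabolic conversion read relative to vehicle.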

[16] = species: Homo sapiens; assay: Inhibition of NF-kappaB in HUVECtert assessed as reduction in TNFalpha-induced E-selectin mRNA expression level at 0.5 to 5 uM pretreated for 30 mins followed by TNFalpha stimulation measured after 2 hrs by qRT-PCR analysis

Transcription factor p65 (Homo sapiens), sequence (Q04206 whole entry): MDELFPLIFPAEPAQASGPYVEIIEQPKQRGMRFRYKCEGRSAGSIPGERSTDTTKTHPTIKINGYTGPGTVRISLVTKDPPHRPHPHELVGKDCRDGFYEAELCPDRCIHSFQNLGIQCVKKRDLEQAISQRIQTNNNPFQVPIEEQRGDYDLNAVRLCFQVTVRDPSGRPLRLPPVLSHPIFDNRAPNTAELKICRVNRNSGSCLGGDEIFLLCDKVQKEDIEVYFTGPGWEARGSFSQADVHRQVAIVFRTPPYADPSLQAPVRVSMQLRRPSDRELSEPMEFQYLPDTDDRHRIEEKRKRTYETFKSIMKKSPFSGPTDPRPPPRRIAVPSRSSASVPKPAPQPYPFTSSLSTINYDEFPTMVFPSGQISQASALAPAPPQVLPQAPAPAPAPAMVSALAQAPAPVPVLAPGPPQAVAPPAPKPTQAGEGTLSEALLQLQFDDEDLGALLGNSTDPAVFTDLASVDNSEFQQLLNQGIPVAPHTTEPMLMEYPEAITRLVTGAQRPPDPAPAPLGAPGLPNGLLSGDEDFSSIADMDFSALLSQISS

Question: For `CC1=CC(=O)[C@@H](O)[C@@]2(C)[C@H]1CC(=O)[C@@]1(C)[C@H]3C(=O)O[C@H]([C@@H]3C)[C@H](O)[C@@H]12` [EURYCOMALACTONE], which inhibition [1] is on record?
Answer: inactive

Question: What about the inhibition [2] of the same molecule?
Answer: inactive

Question: What about the inhibition [3] of the same molecule?
Answer: Active

Question: And the inhibition [4]?
Answer: inactive

Question: What about the Activity [5] of the same molecule?
Answer: Non-Toxic

Question: What about the inhibition [6] of the same molecule?
Answer: inactive

Question: And the Activity [7]?
Answer: inactive

Question: What about the Activity [8] of the same molecule?
Answer: inactive

Question: And the inhibition [9]?
Answer: Dose-dependent effect

Question: What about the IC50 [10] of the same molecule?
Answer: 560 nM

Question: What about the Activity [11] of the same molecule?
Answer: Non-Toxic

Question: What about the Activity [12] of the same molecule?
Answer: inactive

Question: What about the inhibition [13] of the same molecule?
Answer: inactive

Question: What about the inhibition [14] of the same molecule?
Answer: inactive

Question: And the Activity [15]?
Answer: inactive

Question: What about the inhibition [16] of the same molecule?
Answer: inactive
